Measurements: ChEMBL document CHEMBL4038305, “Benzoxaborole Antimalarial Agents. Part 5. Lead Optimization of Novel Amide Pyrazinyloxy Benzoxaboroles and Identification of a Preclinical Candidate” (J Med Chem, 2017)

Assays:
[1] = test system: Plasmodium falciparum; assay: Antimalarial activity against chloroquine-sensitive Plasmodium falciparum 3D7 infected in human erythrocytes assessed as reduction in [3H]-hypoxanthine incorporation preincubated for 24 hrs followed by [3H]-hypoxanthine addition measured after 24 hrs by scintillation counting method; type: functional, cell-based
Method in brief: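 P. falciparum 3D7 cultures were exposed to the compound for 48 h, with atovaquone as the reference control. IC50 was taken from three replicates.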

[2] = Terminal half life in CD1 mouse at 5 mg/kg, po via gavage by HPLC/MS analysis; type: ADME, organism-based; conditions: in vivo, read-out: beta t1/2 (converted)
Method in brief: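 Female CD-1 mice, male SD rats or beagle dogs given 5 mg/kg by iv injection or oral gavage. Formulation was PEG300/propylene glycol/water 55/25/20, pH 6. Blood samples analysed by HPLC–MS/MS; parameters include AUC0-inf extrapolated to infinity and terminal half-life.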

[3] = AUC (0 to infinity) in CD1 mouse at 5 mg/kg, iv by HPLC/MS analysis; type: ADME, organism-based; set-up: dose 5 mg/kg, time infinity, route intravenous; conditions: in vivo
[4] = Metabolic stability in human hepatocytes at 22 uM after 44 hrs; type: ADME, cell-based, Hepatocyte
[5] = test system: Plasmodium berghei; assay: Antimalarial activity against Plasmodium berghei infected in Swiss Webster mouse assessed as mouse survival rate at 100 mg/kg administered once daily via oral gavage for 4 consecutive days beginning 1 hr after infection measured on day 4 post infection relative to control; type: functional
Method in brief: (§1)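 Mice given an intraperitoneal injection of P. berghei-infected erythrocytes taken from a previously infected animal. Oral dosing once daily for 4 consecutive days, starting 1 h after infection. Vehicle: polyethylene glycol 300/propylene glycol/water (weight ratio 55/25/20). Percent survival recorded daily from day 4 to day 20. Chloroquine 30 mg/kg and vehicle-only groups served as controls.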

[6] = test system: Plasmodium berghei; assay: Antimalarial activity against Plasmodium berghei infected in Swiss Webster mouse assessed as mouse survival rate at 3.7 mg/kg administered once daily via oral gavage for 4 consecutive days beginning 1 hr after infection measured on day 4 post infection relative to control; type: functional
Method in brief: (§2)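 P. berghei-infected erythrocytes taken from a previously infected mouse were injected intraperitoneally. Oral dosing, once daily for 4 consecutive days, began 1 h after infection, in polyethylene glycol 300/propylene glycol/water (55/25/20 by weight). Chloroquine at 30 mg/kg was the positive control, with a vehicle-only group. Percent survival was recorded daily from day 4 to day 20.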

[7] = test system: Plasmodium berghei; assay: Antimalarial activity against Plasmodium berghei infected in Swiss Webster mouse assessed as mouse survival rate at 0.4 mg/kg administered once daily via oral gavage for 4 consecutive days beginning 1 hr after infection measured on day 4 post infection relative to control; type: functional; method in brief: as §1
[8] = test system: Plasmodium berghei; assay: Antimalarial activity against Plasmodium berghei infected in Swiss Webster mouse assessed as mouse survival rate at 100 mg/kg administered once daily via oral gavage for 4 consecutive days beginning 1 hr after infection measured on day 5 post infection relative to control; type: functional; method in brief: as §1
[9] = test system: Plasmodium berghei; assay: Antimalarial activity against Plasmodium berghei infected in Swiss Webster mouse assessed as mouse survival rate at 0.1 mg/kg administered once daily via oral gavage for 4 consecutive days beginning 1 hr after infection measured on day 5 post infection relative to control; type: functional; method in brief: as §1
[10] = test system: Plasmodium berghei; assay: Antimalarial activity against Plasmodium berghei infected in Swiss Webster mouse assessed as mouse survival rate at 0.4 mg/kg administered once daily via oral gavage for 4 consecutive days beginning 1 hr after infection measured on day 5 post infection relative to control; type: functional; method in brief: as §1
[11] = test system: Plasmodium berghei; assay: Antimalarial activity against Plasmodium berghei infected in Swiss Webster mouse assessed as mouse survival rate at 3.7 mg/kg administered once daily via oral gavage for 4 consecutive days beginning 1 hr after infection measured on day 6 post infection relative to control; type: functional; method in brief: as §2
[12] = test system: Plasmodium berghei; assay: Antimalarial activity against Plasmodium berghei infected in Swiss Webster mouse assessed as mouse survival rate at 1.2 mg/kg administered once daily via oral gavage for 4 consecutive days beginning 1 hr after infection measured on day 6 post infection relative to control; type: functional; method in brief: as §1
[13] = test system: Plasmodium berghei; assay: Antimalarial activity against Plasmodium berghei infected in Swiss Webster mouse assessed as mouse survival rate at 11 mg/kg administered once daily via oral gavage for 4 consecutive days beginning 1 hr after infection measured on day 7 post infection relative to control; type: functional; method in brief: as §2
[14] = test system: Plasmodium berghei; assay: Antimalarial activity against Plasmodium berghei infected in Swiss Webster mouse assessed as mouse survival rate at 3.7 mg/kg administered once daily via oral gavage for 4 consecutive days beginning 1 hr after infection measured on day 7 post infection relative to control; type: functional; method in brief: as §2
[15] = test system: Plasmodium berghei; assay: Antimalarial activity against Plasmodium berghei infected in Swiss Webster mouse assessed as mouse survival rate at 1.2 mg/kg administered once daily via oral gavage for 4 consecutive days beginning 1 hr after infection measured on day 7 post infection relative to control; type: functional; method in brief: as §1
[16] = test system: Plasmodium berghei; assay: Antimalarial activity against Plasmodium berghei infected in Swiss Webster mouse assessed as mouse survival rate at 0.4 mg/kg administered once daily via oral gavage for 4 consecutive days beginning 1 hr after infection measured on day 7 post infection relative to control; type: functional; method in brief: as §1
[17] = test system: Plasmodium berghei; assay: Antimalarial activity against Plasmodium berghei infected in Swiss Webster mouse assessed as mouse survival rate at 33 mg/kg administered once daily via oral gavage for 4 consecutive days beginning 1 hr after infection measured on day 8 post infection relative to control; type: functional; method in brief: as §2
[18] = test system: Plasmodium berghei; assay: Antimalarial activity against Plasmodium berghei infected in Swiss Webster mouse assessed as mouse survival rate at 33 mg/kg administered once daily via oral gavage for 4 consecutive days beginning 1 hr after infection measured on day 9 post infection relative to control; type: functional; method in brief: as §2
[19] = test system: Plasmodium berghei; assay: Antimalarial activity against Plasmodium berghei infected in Swiss Webster mouse assessed as mouse survival rate at 11 mg/kg administered once daily via oral gavage for 4 consecutive days beginning 1 hr after infection measured on day 9 post infection relative to control; type: functional; method in brief: as §2
[20] = test system: Plasmodium berghei; assay: Antimalarial activity against Plasmodium berghei infected in Swiss Webster mouse assessed as mouse survival rate at 100 mg/kg administered once daily via oral gavage for 4 consecutive days beginning 1 hr after infection measured on day 10 post infection relative to control; type: functional; method in brief: as §1
[21] = test system: Plasmodium berghei; assay: Antimalarial activity against Plasmodium berghei infected in Swiss Webster mouse assessed as mouse survival rate at 33 mg/kg administered once daily via oral gavage for 4 consecutive days beginning 1 hr after infection measured on day 11 post infection relative to control; type: functional; method in brief: as §2
[22] = test system: Plasmodium berghei; assay: Antimalarial activity against Plasmodium berghei infected in Swiss Webster mouse assessed as mouse survival rate at 33 mg/kg administered once daily via oral gavage for 4 consecutive days beginning 1 hr after infection measured on day 12 post infection relative to control; type: functional; method in brief: as §2
[23] = test system: Plasmodium berghei; assay: Antimalarial activity against Plasmodium berghei infected in Swiss Webster mouse assessed as mouse survival rate at 33 mg/kg administered once daily via oral gavage for 4 consecutive days beginning 1 hr after infection measured on day 13 post infection relative to control; type: functional; method in brief: as §2
[24] = test system: Plasmodium berghei; assay: Antimalarial activity against Plasmodium berghei infected in Swiss Webster mouse assessed as mouse survival rate at 100 mg/kg administered once daily via oral gavage for 4 consecutive days beginning 1 hr after infection measured on day 14 post infection relative to control; type: functional; method in brief: as §1
[25] = test system: Plasmodium berghei; assay: Antimalarial activity against Plasmodium berghei infected in Swiss Webster mouse assessed as mouse survival rate at 33 mg/kg administered once daily via oral gavage for 4 consecutive days beginning 1 hr after infection measured on day 14 post infection relative to control; type: functional; method in brief: as §2
[26] = test system: Plasmodium berghei; assay: Antimalarial activity against Plasmodium berghei infected in Swiss Webster mouse assessed as mouse survival rate at 100 mg/kg administered once daily via oral gavage for 4 consecutive days beginning 1 hr after infection measured on day 15 post infection relative to control; type: functional; method in brief: as §1

Structure (SMILES): Cc1c(Oc2cnc(C(=O)N3CC(C)(O)C3)cn2)ccc2c1B(O)OC2
- IC50 [1]: 43 nM
- half-life [2]: 6.8 h
- AUC(0-inf) [3]: 20500 ng·h/mL
- Stability [4]: Stable
- survival at 100 mg/kg [5]: 100%
- survival at 3.7 mg/kg [6]: 100%
- survival at 0.4 mg/kg [7]: 100%
- survival at 100 mg/kg [8]: 100%
- survival at 0.1 mg/kg [9]: 100%
- survival at 0.4 mg/kg [10]: 100%
- survival at 3.7 mg/kg [11]: 100%
- survival at 1.2 mg/kg [12]: 100%
- survival at 11 mg/kg [13]: 100%
- survival at 3.7 mg/kg [14]: 60%
- survival at 1.2 mg/kg [15]: 0%
- survival at 0.4 mg/kg [16]: 0%
- survival at 33 mg/kg [17]: 100%
- survival at 33 mg/kg [18]: 100%
- survival at 11 mg/kg [19]: 0%
- survival at 100 mg/kg [20]: 100%
- survival at 33 mg/kg [21]: 100%
- survival at 33 mg/kg [22]: 100%
- survival at 33 mg/kg [23]: 100%
- survival at 100 mg/kg [24]: 60%
- survival at 33 mg/kg [25]: 0%
- survival at 100 mg/kg [26]: 60%
